Data from ChEMBL document CHEMBL3232705, “Discovery of isoquinolinone indole acetic acids as antagonists of chemoattractant receptor homologous molecule expressed on Th2 cells (CRTH2) for the treatment of allergic inflammatory diseases” (J Med Chem, 2014).
Active and inactive are the calls of the source. The rule behind the calls is not given here.

What was measured:
[1] = target: T1, Thromboxane A2 receptor (Homo sapiens, UniProt P21731); assay: Antagonist activity at TXA2 receptor (unknown origin) by FRET assay
T1 sequence (P21731 whole entry): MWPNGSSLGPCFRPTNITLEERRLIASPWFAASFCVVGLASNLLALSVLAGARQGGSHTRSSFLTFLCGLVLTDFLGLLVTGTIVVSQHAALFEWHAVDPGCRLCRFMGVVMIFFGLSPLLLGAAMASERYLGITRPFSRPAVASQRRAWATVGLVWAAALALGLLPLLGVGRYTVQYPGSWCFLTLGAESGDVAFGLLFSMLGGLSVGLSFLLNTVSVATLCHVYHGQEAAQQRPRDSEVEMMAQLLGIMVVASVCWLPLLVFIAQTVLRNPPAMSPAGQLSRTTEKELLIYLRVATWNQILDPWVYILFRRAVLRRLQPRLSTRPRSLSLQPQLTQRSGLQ

[2] = target: T2, Prostaglandin D2 receptor 2 (Mus musculus, UniProt Q9Z2J6); assay: Inhibition of mouse CRTH2 receptor
T2 sequence (Q9Z2J6 whole entry): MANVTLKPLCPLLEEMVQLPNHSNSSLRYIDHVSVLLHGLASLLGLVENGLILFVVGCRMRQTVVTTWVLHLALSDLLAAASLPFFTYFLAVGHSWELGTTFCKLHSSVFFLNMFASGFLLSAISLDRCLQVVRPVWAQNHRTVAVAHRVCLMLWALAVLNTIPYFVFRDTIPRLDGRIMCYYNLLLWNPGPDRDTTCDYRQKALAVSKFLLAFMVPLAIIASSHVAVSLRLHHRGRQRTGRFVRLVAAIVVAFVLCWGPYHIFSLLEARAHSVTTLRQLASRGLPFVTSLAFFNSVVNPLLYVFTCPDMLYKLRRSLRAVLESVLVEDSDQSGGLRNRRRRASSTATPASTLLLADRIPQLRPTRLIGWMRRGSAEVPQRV

[3] = target: Cytochrome P450 3A4 (Homo sapiens, UniProt P08684); assay: Inhibition of CYP3A4 (unknown origin); format: ADME
[4] = target: Cytochrome P450 2D6 (Homo sapiens, UniProt P10635); assay: Inhibition of CYP2D6 (unknown origin); format: ADME
[5] = target: Cytochrome P450 2C19 (Homo sapiens, UniProt P33261); assay: Inhibition of CYP2C19 (unknown origin); format: ADME
[6] = target: T3, Cytochrome P450 2A6 (Homo sapiens, UniProt P11509); assay: Inhibition of CYP2A6 (unknown origin); format: ADME
T3 sequence (P11509 whole entry): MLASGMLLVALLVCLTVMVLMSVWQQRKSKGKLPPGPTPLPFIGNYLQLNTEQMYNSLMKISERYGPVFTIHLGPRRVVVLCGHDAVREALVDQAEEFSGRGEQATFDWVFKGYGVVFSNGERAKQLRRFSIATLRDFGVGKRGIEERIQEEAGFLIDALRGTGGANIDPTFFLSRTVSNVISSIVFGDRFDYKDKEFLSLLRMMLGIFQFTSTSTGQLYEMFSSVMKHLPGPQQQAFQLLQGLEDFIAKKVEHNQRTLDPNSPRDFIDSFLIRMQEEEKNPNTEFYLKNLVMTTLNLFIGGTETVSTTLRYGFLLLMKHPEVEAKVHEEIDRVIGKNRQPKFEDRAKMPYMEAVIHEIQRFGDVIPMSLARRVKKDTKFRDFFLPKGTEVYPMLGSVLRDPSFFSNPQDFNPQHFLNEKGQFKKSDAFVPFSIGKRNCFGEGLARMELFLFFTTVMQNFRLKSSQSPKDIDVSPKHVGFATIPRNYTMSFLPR

[7] = test system: Ovis aries; assay: Inhibition of allergen-induced mucociliary clearance in sheep assessed as tracheal mucus velocity at 3 mg/kg, iv measured at 4 hrs (reference value: 47%); format: functional; conditions: Trachea
Procedure, shortened: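 Five sheep received 3 mg/kg iv around allergen challenge. Tracheal mucus velocity measured at 4 h and 8 h and expressed as % of baseline.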

[8] = test system: Ovis aries; assay: Inhibition of Ascaris-induced airway bronchoconstriction in sheep assessed as inhibition of early phase allergic airway bronchoconstriction at 3 mg/kg, iv bid; format: functional, organism-based; set-up: dose 3 mg/kg
[9] = test system: Ovis aries; assay: Inhibition of Ascaris-induced airway bronchoconstriction in sheep assessed as inhibition of late phase allergic airway bronchoconstriction at 3 mg/kg, iv bid; format: functional, organism-based; set-up: dose 3 mg/kg
[10] = test system: Mus musculus; assay: Antiallergic activity in house dust mite-induced allergic airway disease BALB/c mouse model assessed as reduction in lymphocyte level in bronchoalveolar lavage fluid at 40 mg/kg, po after 72 hrs of HDM challenge; format: functional, organism-based; set-up: dose 40 mg/kg; conditions: Lung
Procedure, shortened: (§1)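 BALB/c mice given house dust mite intratracheally via a catheter passed through the vocal cords. Test article 40 mg/kg orally once daily; dexamethasone 1 mg/kg ip once daily as reference. Total and differential BAL cells (eosinophils, macrophages, lymphocytes, neutrophils) counted 72 h after HDM challenge. Mean ± SEM, Mann–Whitney U test.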

[11] = test system: Mus musculus; assay: Antiallergic activity in house dust mite-induced allergic airway disease BALB/c mouse model assessed as reduction in total cellularity in bronchoalveolar lavage fluid at 40 mg/kg, po after 72 hrs of HDM challenge; format: functional, organism-based; set-up: dose 40 mg/kg; conditions: Lung; procedure, shortened: as §1
[12] = test system: Mus musculus; assay: Antiallergic activity in house dust mite-induced allergic airway disease BALB/c mouse model assessed as reduction in airway inflammation at 40 mg/kg, po qd after 17 days; format: functional, organism-based; set-up: dose 40 mg/kg; procedure, shortened: as §1
[13] = target: T4, Prostaglandin D2 receptor 2 (Homo sapiens, UniProt Q9Y5Y4); assay: Antagonist activity at human recombinant CRTh2 expressed in CHO-K1 cells by cAMP TR FRET assay; format: functional, cell-based
T4 sequence (Q9Y5Y4 whole entry): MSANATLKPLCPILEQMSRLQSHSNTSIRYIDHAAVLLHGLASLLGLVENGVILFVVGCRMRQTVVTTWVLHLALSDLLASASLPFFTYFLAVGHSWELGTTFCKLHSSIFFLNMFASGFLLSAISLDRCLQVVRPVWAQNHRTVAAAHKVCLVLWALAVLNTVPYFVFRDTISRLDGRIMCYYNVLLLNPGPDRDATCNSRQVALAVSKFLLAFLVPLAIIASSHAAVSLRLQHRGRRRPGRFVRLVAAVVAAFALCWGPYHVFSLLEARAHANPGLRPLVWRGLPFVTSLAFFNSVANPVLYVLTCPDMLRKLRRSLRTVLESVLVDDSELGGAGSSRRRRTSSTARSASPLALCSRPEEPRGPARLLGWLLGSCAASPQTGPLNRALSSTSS

[14] = Oral bioavailability in rat at 10 mg/kg; format: ADME, organism-based; conditions: in vivo
[15] = Cmax in dog at 10 mg/kg, po; format: ADME, organism-based, Canis lupus familiaris; set-up: dose 10 mg/kg, route oral; conditions: in vivo
Procedure, shortened: (§2)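 Single intravenous dose of 2 mg/kg and single oral dose of 10 mg/kg, given separately, in rat, dog and monkey. Clearance and half-life taken from the iv arm; Cmax from the oral arm.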

[16] = Cmax in monkey at 10 mg/kg, po; format: ADME, organism-based, Macaca mulatta; set-up: dose 10 mg/kg, route oral; conditions: rhesus monkey, in vivo; procedure, shortened: as §2
[17] = Volume of distribution at steady state in rat at 2 mg/kg, iv; format: ADME, organism-based; set-up: dose 2 mg/kg, route intravenous; conditions: in vivo, read-out: Vdss
[18] = Permeability in human Caco2 cells at pH 6.5; conditions: Caco-2, pH 6.5

Cytochrome P450 2D6, sequence (P10635 whole entry): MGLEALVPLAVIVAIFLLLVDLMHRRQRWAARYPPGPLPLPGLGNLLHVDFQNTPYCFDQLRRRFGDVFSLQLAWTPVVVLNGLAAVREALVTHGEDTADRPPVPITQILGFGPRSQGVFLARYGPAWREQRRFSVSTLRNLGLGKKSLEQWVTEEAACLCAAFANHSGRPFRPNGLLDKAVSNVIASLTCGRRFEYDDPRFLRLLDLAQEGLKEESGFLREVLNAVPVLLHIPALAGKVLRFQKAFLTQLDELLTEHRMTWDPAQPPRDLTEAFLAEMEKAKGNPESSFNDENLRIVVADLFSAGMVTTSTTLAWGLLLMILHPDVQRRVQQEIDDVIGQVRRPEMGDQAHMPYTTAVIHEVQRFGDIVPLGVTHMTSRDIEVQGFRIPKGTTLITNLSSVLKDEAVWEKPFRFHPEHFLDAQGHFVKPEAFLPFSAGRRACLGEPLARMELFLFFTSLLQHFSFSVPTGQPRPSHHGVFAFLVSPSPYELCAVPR
Cytochrome P450 3A4, sequence (P08684 whole entry): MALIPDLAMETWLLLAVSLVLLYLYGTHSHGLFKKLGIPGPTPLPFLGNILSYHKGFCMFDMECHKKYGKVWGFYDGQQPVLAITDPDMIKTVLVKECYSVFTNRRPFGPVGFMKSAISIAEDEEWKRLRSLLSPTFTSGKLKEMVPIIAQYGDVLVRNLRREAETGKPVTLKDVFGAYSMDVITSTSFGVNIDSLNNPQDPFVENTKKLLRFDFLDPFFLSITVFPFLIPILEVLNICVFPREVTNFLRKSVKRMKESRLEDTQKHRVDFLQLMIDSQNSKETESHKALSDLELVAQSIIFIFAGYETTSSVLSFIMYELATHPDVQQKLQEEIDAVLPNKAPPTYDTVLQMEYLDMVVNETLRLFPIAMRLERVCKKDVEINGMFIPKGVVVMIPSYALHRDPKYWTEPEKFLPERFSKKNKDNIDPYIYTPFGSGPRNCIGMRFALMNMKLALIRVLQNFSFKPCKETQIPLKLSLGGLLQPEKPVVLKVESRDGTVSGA
Cytochrome P450 2C19, sequence (P33261 whole entry): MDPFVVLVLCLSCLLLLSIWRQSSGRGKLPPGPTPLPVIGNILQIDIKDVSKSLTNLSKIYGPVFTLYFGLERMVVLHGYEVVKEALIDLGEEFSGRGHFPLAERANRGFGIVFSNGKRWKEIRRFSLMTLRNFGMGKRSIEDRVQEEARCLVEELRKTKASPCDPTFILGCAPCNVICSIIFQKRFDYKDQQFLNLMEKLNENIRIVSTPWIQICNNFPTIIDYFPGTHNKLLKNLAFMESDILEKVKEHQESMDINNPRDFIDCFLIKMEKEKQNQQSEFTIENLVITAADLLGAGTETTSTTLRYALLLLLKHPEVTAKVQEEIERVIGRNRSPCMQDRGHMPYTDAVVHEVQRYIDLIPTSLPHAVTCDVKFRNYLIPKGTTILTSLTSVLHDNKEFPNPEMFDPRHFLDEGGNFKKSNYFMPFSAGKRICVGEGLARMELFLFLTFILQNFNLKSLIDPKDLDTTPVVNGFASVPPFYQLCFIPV

Q: With `Cc1c(-c2cn(C(C)C)c(=O)c3ccccc23)c2cc(F)ccc2n1CC(=O)O` as the molecule, how does the IC50 [1] read?
A: The IC50 was greater than 1000 nM.

Q: And the IC50 [2]?
A: Its IC50 is 4 nM.

Q: And the IC50 [3]?
A: Its IC50 is greater than 100 µM.

Q: And the IC50 [4]?
A: Its IC50 is greater than 100 µM.

Q: What about the IC50 [5] of the same molecule?
A: The IC50 was greater than 100 µM.

Q: And the IC50 [6]?
A: The IC50 was greater than 100 µM.

Q: What about the inhibition in vivo at 3 mg/kg [7] of the same molecule?
A: Its inhibition in vivo at 3 mg/kg is 70%.

Q: And the inhibition [8]?
A: The inhibition was “inactive”.

Q: And the inhibition [9]?
A: Its inhibition is “Active”.

Q: And the inhibition [10]?
A: Its inhibition is “Active”.

Q: What about the inhibition [11] of the same molecule?
A: Its inhibition is “Active”.

Q: What about the inhibition [12] of the same molecule?
A: The inhibition was “Active”.

Q: And the IC50 [13]?
A: The IC50 was 6 nM.

Q: What about the bioavailability [14] of the same molecule?
A: Its bioavailability is 20%.

Q: What about the Cmax [15] of the same molecule?
A: The Cmax was 2010 ng/mL.

Q: And the Cmax [16]?
A: Its Cmax is 2970 ng/mL.

Q: What about the Vd [17] of the same molecule?
A: Its Vd is 1.2 L/kg.

Q: And the Papp [18]?
A: Its Papp is 2.7 ×10⁻⁶ cm/s.
